According to the M2OR odorant receptor database:
Numbering of substitutions follows the chain as printed.

Tests used:
Conditions in all cases: stereoisomer not certain
OR10R2 (Homo sapiens) = molecular target: T1, OR10R2 (Homo sapiens) (UniProt Q8NGX6)
T1 sequence (whole entry): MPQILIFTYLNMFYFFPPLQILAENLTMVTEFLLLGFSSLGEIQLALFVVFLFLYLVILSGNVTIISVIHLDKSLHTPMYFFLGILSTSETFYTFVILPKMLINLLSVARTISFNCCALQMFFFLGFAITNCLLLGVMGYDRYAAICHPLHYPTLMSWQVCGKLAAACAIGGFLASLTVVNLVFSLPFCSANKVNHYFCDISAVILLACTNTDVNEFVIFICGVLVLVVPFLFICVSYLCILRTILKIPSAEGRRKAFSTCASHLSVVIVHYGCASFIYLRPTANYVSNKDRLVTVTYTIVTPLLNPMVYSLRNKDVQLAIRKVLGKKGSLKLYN
Procedure, shortened: (§1)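 Values were gathered from published papers (main text and supplementary material), with extra details requested from the original authors when needed, and checked for typos and inconsistencies. Each receptor–molecule pair is called responsive (active) if the original authors judged the measured signal statistically different from baseline, and non-responsive (inactive) otherwise. Assay methods varied by source, often transient mammalian cell-line luciferase assays. Recorded details include cell line, G-protein, co-transfected protein and tags.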

OR10S1 (Homo sapiens) = molecular target: T2, OR10S1 (Homo sapiens) (UniProt Q8NGN2)
T2 sequence (whole entry): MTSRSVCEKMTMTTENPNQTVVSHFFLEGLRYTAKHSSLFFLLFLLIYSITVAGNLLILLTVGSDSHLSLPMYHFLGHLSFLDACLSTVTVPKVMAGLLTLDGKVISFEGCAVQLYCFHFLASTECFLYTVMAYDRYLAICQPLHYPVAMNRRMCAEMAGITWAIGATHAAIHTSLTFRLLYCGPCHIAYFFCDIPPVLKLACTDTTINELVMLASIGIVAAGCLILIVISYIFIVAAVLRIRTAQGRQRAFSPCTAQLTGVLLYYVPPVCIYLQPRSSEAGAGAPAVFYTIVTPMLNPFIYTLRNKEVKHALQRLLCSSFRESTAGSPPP
Procedure, shortened: as §1

OR10T2 (Homo sapiens) = molecular target: T3, OR10T2 (Homo sapiens) (UniProt Q8NGX3)
T3 sequence (whole entry): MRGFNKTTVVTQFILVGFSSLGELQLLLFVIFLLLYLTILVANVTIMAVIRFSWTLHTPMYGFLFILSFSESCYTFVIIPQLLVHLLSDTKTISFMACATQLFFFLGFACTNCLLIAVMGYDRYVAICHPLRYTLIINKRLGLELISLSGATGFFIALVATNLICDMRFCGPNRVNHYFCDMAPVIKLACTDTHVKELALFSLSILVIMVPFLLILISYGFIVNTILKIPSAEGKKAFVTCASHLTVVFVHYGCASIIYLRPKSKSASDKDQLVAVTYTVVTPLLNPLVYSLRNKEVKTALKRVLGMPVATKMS
Procedure, shortened: as §1

OR10V1 (Homo sapiens) = molecular target: T4, OR10V1 (Homo sapiens) (UniProt Q8NGI7)
T4 sequence (whole entry): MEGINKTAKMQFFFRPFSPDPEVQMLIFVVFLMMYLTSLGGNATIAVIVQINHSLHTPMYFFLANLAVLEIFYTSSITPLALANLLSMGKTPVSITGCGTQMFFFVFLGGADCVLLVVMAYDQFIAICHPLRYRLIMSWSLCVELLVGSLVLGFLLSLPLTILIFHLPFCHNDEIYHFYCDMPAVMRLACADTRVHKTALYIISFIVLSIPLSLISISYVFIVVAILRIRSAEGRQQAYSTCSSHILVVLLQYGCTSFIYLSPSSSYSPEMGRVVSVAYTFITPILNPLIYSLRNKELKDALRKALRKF
Procedure, shortened: as §1

OR10W1 (Homo sapiens) = molecular target: T5, OR10W1 (Homo sapiens) (UniProt Q8NGF6)
T5 sequence (whole entry): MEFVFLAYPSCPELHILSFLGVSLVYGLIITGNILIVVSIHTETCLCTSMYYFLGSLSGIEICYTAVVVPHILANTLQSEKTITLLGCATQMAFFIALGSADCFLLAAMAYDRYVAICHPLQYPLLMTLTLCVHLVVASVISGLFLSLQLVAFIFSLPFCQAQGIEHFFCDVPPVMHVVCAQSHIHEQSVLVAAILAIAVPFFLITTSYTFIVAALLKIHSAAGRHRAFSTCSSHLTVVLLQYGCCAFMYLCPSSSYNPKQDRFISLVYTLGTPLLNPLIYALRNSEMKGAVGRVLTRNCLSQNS
Procedure, shortened: as §1

OR10X1 (Homo sapiens) = molecular target: T6, OR10X1 (Homo sapiens) (UniProt Q8NGY0)
T6 sequence (whole entry): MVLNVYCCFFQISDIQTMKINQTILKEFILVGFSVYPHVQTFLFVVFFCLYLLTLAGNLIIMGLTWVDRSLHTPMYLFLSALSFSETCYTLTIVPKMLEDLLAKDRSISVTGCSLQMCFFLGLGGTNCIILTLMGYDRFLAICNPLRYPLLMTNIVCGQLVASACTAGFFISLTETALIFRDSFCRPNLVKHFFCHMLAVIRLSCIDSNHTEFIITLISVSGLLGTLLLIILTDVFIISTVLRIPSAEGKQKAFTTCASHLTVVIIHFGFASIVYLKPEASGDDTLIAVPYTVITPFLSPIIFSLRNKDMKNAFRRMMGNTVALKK
Procedure, shortened: as §1

OR10Z1 (Homo sapiens) = molecular target: T7, OR10Z1 (Homo sapiens) (UniProt Q8NGY1)
T7 sequence (whole entry): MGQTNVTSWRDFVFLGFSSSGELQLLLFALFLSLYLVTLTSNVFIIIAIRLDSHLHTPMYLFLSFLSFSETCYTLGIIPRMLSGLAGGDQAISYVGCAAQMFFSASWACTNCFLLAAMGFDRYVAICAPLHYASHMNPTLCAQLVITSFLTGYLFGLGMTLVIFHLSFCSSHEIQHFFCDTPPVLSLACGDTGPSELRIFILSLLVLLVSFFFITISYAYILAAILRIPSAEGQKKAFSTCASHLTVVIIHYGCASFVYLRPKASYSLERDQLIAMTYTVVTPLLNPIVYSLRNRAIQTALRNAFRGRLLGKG
Procedure, shortened: as §1

OR11A1 (Homo sapiens) = molecular target: T8, OR11A1 (Homo sapiens) (UniProt Q9GZK7)
T8 sequence (whole entry): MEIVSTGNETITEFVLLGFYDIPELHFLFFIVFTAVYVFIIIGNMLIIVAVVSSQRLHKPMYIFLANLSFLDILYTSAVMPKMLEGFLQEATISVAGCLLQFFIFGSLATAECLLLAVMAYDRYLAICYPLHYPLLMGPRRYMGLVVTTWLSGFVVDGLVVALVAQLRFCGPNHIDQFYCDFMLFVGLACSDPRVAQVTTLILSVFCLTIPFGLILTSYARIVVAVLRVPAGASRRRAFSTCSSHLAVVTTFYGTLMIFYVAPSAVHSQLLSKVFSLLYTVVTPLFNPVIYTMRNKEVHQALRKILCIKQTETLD
Procedure, shortened: as §1

OR11G2 (Homo sapiens) = molecular target: T9, OR11G2 (Homo sapiens) (UniProt Q8NGC1)
T9 sequence (whole entry): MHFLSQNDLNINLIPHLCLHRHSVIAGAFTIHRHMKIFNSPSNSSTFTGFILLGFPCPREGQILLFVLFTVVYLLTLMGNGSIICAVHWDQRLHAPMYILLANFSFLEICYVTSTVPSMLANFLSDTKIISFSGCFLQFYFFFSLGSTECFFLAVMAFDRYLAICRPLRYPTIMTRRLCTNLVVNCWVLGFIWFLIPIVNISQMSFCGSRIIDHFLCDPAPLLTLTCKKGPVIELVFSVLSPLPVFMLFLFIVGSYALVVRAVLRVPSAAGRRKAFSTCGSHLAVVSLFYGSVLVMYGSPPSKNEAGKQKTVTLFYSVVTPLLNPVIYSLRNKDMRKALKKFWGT
Procedure, shortened: as §1

OR11H1 (Homo sapiens) = molecular target: T10, OR11H1 (Homo sapiens) (UniProt Q8NG94)
T10 sequence (whole entry): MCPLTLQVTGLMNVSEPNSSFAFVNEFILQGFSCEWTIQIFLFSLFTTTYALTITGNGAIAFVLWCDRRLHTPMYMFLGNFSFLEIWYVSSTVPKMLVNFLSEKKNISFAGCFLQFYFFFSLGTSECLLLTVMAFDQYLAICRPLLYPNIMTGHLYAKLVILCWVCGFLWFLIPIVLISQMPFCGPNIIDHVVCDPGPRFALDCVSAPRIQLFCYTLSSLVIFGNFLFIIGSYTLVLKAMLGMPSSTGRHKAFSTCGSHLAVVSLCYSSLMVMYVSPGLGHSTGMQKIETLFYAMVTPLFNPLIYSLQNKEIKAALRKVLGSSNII
Procedure, shortened: as §1

OR11H12 (Homo sapiens) = molecular target: T11, OR11H12 (Homo sapiens) (UniProt B2RN74)
T11 sequence (whole entry): T10 sequence (whole entry) with S33T, R68W, Y156C, M240V
Procedure, shortened: as §1

OR11H2 (Homo sapiens) = molecular target: T12, OR11H2 (Homo sapiens) (UniProt Q8NH07)
T12 sequence (whole entry): T10 sequence (whole entry) with Q7H, T49I, M181K, R199L, M240V, S269P
Procedure, shortened: as §1

OR11H4 (Homo sapiens) = molecular target: T13, OR11H4 (Homo sapiens) (UniProt Q8NGC9)
T13 sequence (whole entry): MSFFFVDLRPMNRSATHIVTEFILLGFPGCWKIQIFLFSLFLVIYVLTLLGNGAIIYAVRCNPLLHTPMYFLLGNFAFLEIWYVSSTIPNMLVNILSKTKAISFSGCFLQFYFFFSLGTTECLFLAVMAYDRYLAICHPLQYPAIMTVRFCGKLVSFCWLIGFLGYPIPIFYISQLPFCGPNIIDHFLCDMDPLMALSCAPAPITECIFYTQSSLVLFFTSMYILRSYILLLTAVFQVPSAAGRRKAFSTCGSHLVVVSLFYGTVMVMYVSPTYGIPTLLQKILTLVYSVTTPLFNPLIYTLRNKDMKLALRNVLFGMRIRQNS
Procedure, shortened: as §1

OR11H6 (Homo sapiens) = molecular target: T14, OR11H6 (Homo sapiens) (UniProt Q8NGC7)
T14 sequence (whole entry): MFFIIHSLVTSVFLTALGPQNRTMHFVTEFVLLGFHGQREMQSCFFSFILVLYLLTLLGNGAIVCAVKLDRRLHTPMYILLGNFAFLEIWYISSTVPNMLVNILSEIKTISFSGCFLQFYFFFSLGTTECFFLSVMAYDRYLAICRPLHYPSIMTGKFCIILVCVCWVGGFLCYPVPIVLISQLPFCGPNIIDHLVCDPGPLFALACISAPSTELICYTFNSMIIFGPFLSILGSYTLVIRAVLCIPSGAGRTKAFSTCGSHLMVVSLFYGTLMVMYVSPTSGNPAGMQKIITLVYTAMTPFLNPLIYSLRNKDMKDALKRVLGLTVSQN
Procedure, shortened: as §1

OR11L1 (Homo sapiens) = molecular target: T15, OR11L1 (Homo sapiens) (UniProt Q8NGX0)
T15 sequence (whole entry): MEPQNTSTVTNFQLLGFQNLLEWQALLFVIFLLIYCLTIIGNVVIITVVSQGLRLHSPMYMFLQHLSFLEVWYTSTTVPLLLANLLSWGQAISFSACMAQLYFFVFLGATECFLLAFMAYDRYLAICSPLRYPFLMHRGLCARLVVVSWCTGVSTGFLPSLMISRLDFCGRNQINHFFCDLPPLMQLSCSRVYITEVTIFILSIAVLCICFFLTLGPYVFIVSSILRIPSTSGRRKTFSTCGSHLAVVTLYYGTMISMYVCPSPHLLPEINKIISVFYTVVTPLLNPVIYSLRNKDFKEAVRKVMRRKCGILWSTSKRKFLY
Procedure, shortened: as §1

OR12D2 (Homo sapiens) = molecular target: T16, OR12D2 (Homo sapiens) (UniProt P58182)
T16 sequence (whole entry): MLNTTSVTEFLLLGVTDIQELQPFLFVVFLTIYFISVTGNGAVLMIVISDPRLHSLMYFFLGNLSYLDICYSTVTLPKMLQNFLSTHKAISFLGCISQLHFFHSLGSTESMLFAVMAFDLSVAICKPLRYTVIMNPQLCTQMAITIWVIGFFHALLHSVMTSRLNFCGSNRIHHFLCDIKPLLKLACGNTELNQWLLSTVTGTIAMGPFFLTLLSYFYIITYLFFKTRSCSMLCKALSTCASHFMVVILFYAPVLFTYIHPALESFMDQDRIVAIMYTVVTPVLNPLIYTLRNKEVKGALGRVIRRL
Procedure, shortened: as §1

OR12D3 (Homo sapiens) = molecular target: T17, OR12D3 (Homo sapiens) (UniProt Q9UGF7)
T17 sequence (whole entry): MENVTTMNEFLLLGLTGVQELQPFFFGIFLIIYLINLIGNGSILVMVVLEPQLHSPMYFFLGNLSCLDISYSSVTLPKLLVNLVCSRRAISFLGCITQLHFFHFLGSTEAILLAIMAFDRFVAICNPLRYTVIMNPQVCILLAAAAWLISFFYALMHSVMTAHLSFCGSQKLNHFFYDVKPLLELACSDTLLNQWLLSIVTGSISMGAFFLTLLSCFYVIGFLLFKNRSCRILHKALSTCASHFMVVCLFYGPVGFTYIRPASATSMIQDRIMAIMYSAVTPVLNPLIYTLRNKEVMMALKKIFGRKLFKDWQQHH
Procedure, shortened: as §1

OR13A1 (Homo sapiens) = molecular target: T18, OR13A1 (Homo sapiens) (UniProt Q8NGR1)
T18 sequence (whole entry): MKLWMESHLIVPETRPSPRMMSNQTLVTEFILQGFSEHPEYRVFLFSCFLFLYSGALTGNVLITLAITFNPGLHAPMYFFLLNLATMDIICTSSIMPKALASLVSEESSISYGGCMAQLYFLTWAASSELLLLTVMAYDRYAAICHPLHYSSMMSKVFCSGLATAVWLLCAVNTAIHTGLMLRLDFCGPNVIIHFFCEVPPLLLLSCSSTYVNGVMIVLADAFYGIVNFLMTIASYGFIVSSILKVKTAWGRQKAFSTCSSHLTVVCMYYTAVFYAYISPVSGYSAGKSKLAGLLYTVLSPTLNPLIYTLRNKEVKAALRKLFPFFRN
Procedure, shortened: as §1

Measured: odorant receptor agonist call

CCC1OC(=O)C(O)=C1C (stereo not given)
inactive: all assays above

CCCCCCCCCC(=O)OCC
inactive: OR10S1 (Homo sapiens)

CCCCCCCCCCCC(=O)OC
inactive: OR10S1 (Homo sapiens)

CCCCCC(=O)C(C)C(C)=O (stereo not given)
not listed: OR11H12 (Homo sapiens)
inactive: all other assays above

CCCCCC(S)C(C)CO (stereo not given)
active: OR11H2 (Homo sapiens)
not listed: OR11H12 (Homo sapiens)
inactive: all other assays above

CC(=O)O
inactive: OR10S1 (Homo sapiens)

CCCCCCCCCCCC(=O)OCC
inactive: OR10S1 (Homo sapiens)

CCCCC(S)C(C)CO (stereo not given)
not listed: OR11H12 (Homo sapiens)
inactive: all other assays above

O=c1ccc2ccccc2o1
active: OR11H12 (Homo sapiens)

O=C1CCOc2ccccc21
inactive: OR11H12 (Homo sapiens)
